Experimental data published in ChEMBL document CHEMBL5543076, “Chromone-based small molecules for multistep shutdown of arachidonate pathway: Simultaneous inhibition of COX-2, 15-LOX and mPGES-1 enzymes” (Eur J Med Chem, 2024).
pIC50: −log10 of the molar value. Calls of active or inactive are those of the source. No cut-off for these calls is given here.

Experiments:
Prostaglandin E synthase = molecular target: T1, Prostaglandin E synthase (Homo sapiens, UniProt O14684); assay: Inhibition of human mPGE2S1 using PGH2 as substrate measured after 5 mins by ELISA method
T1 sequence (O14684 whole entry): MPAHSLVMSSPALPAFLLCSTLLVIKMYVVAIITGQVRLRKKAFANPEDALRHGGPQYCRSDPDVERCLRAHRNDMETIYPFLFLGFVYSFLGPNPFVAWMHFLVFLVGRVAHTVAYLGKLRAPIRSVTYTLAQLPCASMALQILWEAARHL
Summary of the method: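 Cell-free assay using microsomes from interleukin-1β-stimulated human A549 lung carcinoma cells as enzyme source. Reaction contained 20 μM PGH2 and 2.5 mM glutathione with serial inhibitor dilutions, 5 min at room temperature. Stopped with SnCl2, which converts leftover PGH2 to PGF2α. PGE2 measured by ELISA; IC50 ± SD from log dose–response curve.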

[1] = Toxicity in Wistar rat assessed as effect on ulceration measured after 8 days by H and E staining based analysis; conditions: in vivo, 192 h, time 8 day
Summary of the method: (§1)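 Female Wistar rats dosed for eight days; stomachs then removed for gross inspection of ulceration and histology on H&E-stained sections.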

[2] = molecular target: T2, Prostaglandin G/H synthase 1 (Ovis aries, UniProt P05979); assay: Inhibition of ovine COX-1 by colorimetric assay
T2 sequence (P05979 whole entry): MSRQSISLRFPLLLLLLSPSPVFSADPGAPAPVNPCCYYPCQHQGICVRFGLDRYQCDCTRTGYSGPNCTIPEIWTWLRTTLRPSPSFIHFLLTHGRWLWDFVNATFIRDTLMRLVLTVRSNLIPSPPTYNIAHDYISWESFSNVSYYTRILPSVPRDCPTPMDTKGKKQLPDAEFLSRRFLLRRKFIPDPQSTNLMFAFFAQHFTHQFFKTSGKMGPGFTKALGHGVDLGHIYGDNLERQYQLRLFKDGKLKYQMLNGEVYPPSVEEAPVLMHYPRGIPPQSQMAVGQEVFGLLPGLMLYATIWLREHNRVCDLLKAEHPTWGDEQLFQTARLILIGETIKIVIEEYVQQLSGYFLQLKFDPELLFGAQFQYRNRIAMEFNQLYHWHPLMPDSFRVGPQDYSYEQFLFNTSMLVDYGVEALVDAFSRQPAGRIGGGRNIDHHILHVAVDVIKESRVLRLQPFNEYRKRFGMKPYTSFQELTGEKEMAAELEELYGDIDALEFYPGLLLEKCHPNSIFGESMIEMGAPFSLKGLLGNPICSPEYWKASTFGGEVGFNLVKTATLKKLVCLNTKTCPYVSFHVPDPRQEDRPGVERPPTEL
Summary of the method: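 Ovine COX-1 enzyme kit, run following the manufacturer's instructions; IC50 reported as mean of three replicates.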

[3] = Inhibition of soybean 15-LOX; set-up: species or system Glycine max
Summary of the method: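 Soybean 15-LOX activity measured with a lipoxygenase inhibitor screening kit per the manufacturer's instructions; IC50 determined.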

[4] = Toxicity in Wistar rat assessed as effect on gastric ulcer measured after 8 days; conditions: in vivo, 192 h, time 8 day; summary of the method: as §1
RAW264.7 [5] = assay: Antiinflammatory activity against LPS-induced mouse RAW264.7 cells assessed as downregulation of TNF-alpha level at 50 ug/ml incubated for 24 hrs by RT-PCR analysis relative to control; format: functional; conditions: dose 50 µg/ml
RAW264.7 [6] = assay: Antiinflammatory activity against LPS-induced mouse RAW264.7 cells assessed as upregulation of IL-10 level at 50 ug/ml incubated for 24 hrs by RT-PCR analysis relative to control; format: functional; conditions: dose 50 µg/ml
[7] = Toxicity in Wistar rat assessed as increase in submucosal inflammatory cells measured after 8 days by H and E staining based analysis; conditions: 192 h, time 8 day; summary of the method: as §1
[8] = Toxicity in Wistar rat assessed as effect on epithelium measured after 8 days by H and E staining based analysis; conditions: in vivo, 192 h, time 8 day; summary of the method: as §1
[9] = Toxicity in Wistar rat assessed as dilation of submucosal blood vessels measured after 8 days by H and E staining based analysis; conditions: 192 h, time 8 day; summary of the method: as §1
RAW264.7 [10] = assay: Antiinflammatory activity against LPS-induced mouse RAW264.7 cells assessed as downregulation of COX-2 level at 50 ug/ml incubated for 24 hrs by RT-PCR analysis relative to control; format: functional; conditions: dose 50 µg/ml
Rattus norvegicus = assay: Antiinflammatory activity in formalin-induced paw edema in Wistar rat model assessed as reduction in paw edema volume at 5 mg/kg, po administered once daily via gavage by 7 days by vernier caliper method; format: functional, organism-based; conditions: time 7.0 day
RAW264.7 [11] = assay: Cytotoxicity against mouse RAW264.7 cells measured after 72 hrs by MTT assay; format: functional, cell-based
Summary of the method: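 RAW264.7 cells were seeded at 4 × 10³ per well with compound (100 to 0.4 μg/ml, in DMSO) for 72 h at 37 °C, 5% CO2. MTT (5 mg/ml solution) was added for 4 h, formazan dissolved in DMSO, and absorbance read at 490 nm.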

RAW264.7 [12] = assay: Antiinflammatory activity against LPS-induced mouse RAW264.7 cells assessed as downregulation of iNOS level at 50 ug/ml incubated for 24 hrs by RT-PCR analysis relative to control; format: functional; conditions: dose 50 µg/ml
RAW264.7 [13] = assay: Antiinflammatory activity against LPS-induced mouse RAW264.7 cells assessed as downregulation of IL-1 beta level at 50 ug/ml incubated for 24 hrs by RT-PCR analysis relative to control; format: functional; conditions: dose 50 µg/ml
[14] = Toxicity in Wistar rat assessed as congested vessels measured after 8 days by H and E staining based analysis; conditions: in vivo, 192 h, time 8 day; summary of the method: as §1
[15] = Toxicity in Wistar rat assessed as abundant submucosal infiltration measured after 8 days by H and E staining based analysis; conditions: in vivo, 192 h, time 8 day; summary of the method: as §1

**Q.** With `Cc1ccc(-c2cc(C(F)(F)F)nn2-c2ccc(S(N)(=O)=O)cc2)cc1` [CELECOXIB] as the molecule, how does the pIC50 (Prostaglandin E synthase) read?
**A.** The pIC50 was 4.70.

**Q.** And the Activity [1]?
**A.** The Activity was “Non-Toxic”.

**Q.** With `CN/N=C/c1coc2ccc(OC)cc2c1=O` as the molecule, how does the pIC50 [2] read?
**A.** Its pIC50 is 5.06.

**Q.** And the pIC50 [3]?
**A.** The pIC50 was 5.49.

**Q.** Which Activity [4] does the source give for `COc1ccc2occ(/C=N/NC(=O)OCc3ccccc3)c(=O)c2c1` here?
**A.** The Activity was “Non-Toxic”.

**Q.** And the Activity (RAW264.7 [5])?
**A.** Its Activity is 32%.

**Q.** What about the Activity (RAW264.7 [6]) of the same molecule?
**A.** The Activity was 43%.

**Q.** And the pIC50 (Prostaglandin E synthase)?
**A.** The pIC50 was 5.31.

**Q.** What about the Activity [7] of the same molecule?
**A.** The Activity was “Toxic”.

**Q.** And the Activity [8]?
**A.** Its Activity is “Non-Toxic”.

**Q.** What about the pIC50 [2] of the same molecule?
**A.** Its pIC50 is 5.01.

**Q.** And the Activity [9]?
**A.** The Activity was “Toxic”.

**Q.** And the pIC50 [3]?
**A.** The pIC50 was 5.52.

**Q.** And the Activity (RAW264.7 [10])?
**A.** The Activity was 33%.

**Q.** And the Activity (Rattus norvegicus)?
**A.** The Activity was “Active”.

**Q.** What about the Activity (RAW264.7 [11]) of the same molecule?
**A.** The Activity was “inactive”.

**Q.** What about the Activity (RAW264.7 [12]) of the same molecule?
**A.** Its Activity is 32%.

**Q.** What about the Activity (RAW264.7 [13]) of the same molecule?
**A.** The Activity was 54%.

**Q.** Which results are given for `COC(=O)N/N=C/c1coc2ccc(OC)cc2c1=O`?
**A.** pIC50 [2]: 5.16; pIC50 [3]: 5.39

**Q.** With `O=c1c(O)c(-c2ccc(O)c(O)c2)oc2cc(O)cc(O)c12` [QUERCETIN] as the molecule, how does the pIC50 [3] read?
**A.** Its pIC50 is 5.48.

**Q.** For `O=C([O-])Cc1ccccc1Nc1c(Cl)cccc1Cl.[Na+]` [DICLOFENAC SODIUM], which Activity [8] is on record?
**A.** Its Activity is “Non-Toxic”.

**Q.** What about the Activity [14] of the same molecule?
**A.** Its Activity is “Toxic”.

**Q.** What about the Activity [15] of the same molecule?
**A.** Its Activity is “Toxic”.

**Q.** With `O=C(N/N=C/c1coc2ccccc2c1=O)OCc1ccccc1` as the molecule, how does the Activity [4] read?
**A.** The Activity was “Non-Toxic”.

**Q.** What about the Activity (RAW264.7 [5]) of the same molecule?
**A.** The Activity was 32%.

**Q.** And the Activity (RAW264.7 [6])?
**A.** Its Activity is 43%.

**Q.** And the pIC50 (Prostaglandin E synthase)?
**A.** Its pIC50 is 5.39.

**Q.** What about the Activity [8] of the same molecule?
**A.** Its Activity is “Non-Toxic”.

**Q.** What about the pIC50 [2] of the same molecule?
**A.** The pIC50 was 4.91.

**Q.** What about the Activity [14] of the same molecule?
**A.** The Activity was “Toxic”.

**Q.** And the pIC50 [3]?
**A.** The pIC50 was 5.76.

**Q.** What about the Activity (RAW264.7 [10]) of the same molecule?
**A.** Its Activity is 33%.

**Q.** And the Activity [15]?
**A.** Its Activity is “Toxic”.

**Q.** And the Activity (Rattus norvegicus)?
**A.** Its Activity is “Active”.

**Q.** And the Activity (RAW264.7 [11])?
**A.** The Activity was “inactive”.

**Q.** And the Activity (RAW264.7 [12])?
**A.** The Activity was 32%.

**Q.** What about the Activity (RAW264.7 [13]) of the same molecule?
**A.** The Activity was 54%.

**Q.** With `COC(=O)N/N=C/c1coc2cc(OC)ccc2c1=O` as the molecule, how does the pIC50 [2] read?
**A.** Its pIC50 is 5.22.

**Q.** What about the pIC50 [3] of the same molecule?
**A.** The pIC50 was 5.34.

**Q.** With `COc1ccc2c(=O)c(/C=N/NC(=O)OCc3ccccc3)coc2c1` as the molecule, how does the Activity [4] read?
**A.** Its Activity is “Non-Toxic”.

**Q.** And the Activity (RAW264.7 [5])?
**A.** The Activity was 32%.

**Q.** And the Activity (RAW264.7 [6])?
**A.** Its Activity is 43%.

**Q.** What about the pIC50 (Prostaglandin E synthase) of the same molecule?
**A.** Its pIC50 is 5.55.

**Q.** And the Activity [7]?
**A.** Its Activity is “Toxic”.

**Q.** And the Activity [8]?
**A.** The Activity was “Non-Toxic”.

**Q.** And the pIC50 [2]?
**A.** Its pIC50 is 4.95.

**Q.** And the Activity [9]?
**A.** Its Activity is “Toxic”.

**Q.** And the pIC50 [3]?
**A.** The pIC50 was 5.62.

**Q.** And the Activity (RAW264.7 [10])?
**A.** The Activity was 33%.

**Q.** What about the Activity (Rattus norvegicus) of the same molecule?
**A.** The Activity was “Active”.

**Q.** What about the Activity (RAW264.7 [11]) of the same molecule?
**A.** The Activity was “inactive”.

**Q.** What about the Activity (RAW264.7 [12]) of the same molecule?
**A.** The Activity was 32%.

**Q.** And the Activity (RAW264.7 [13])?
**A.** The Activity was 54%.

**Q.** With `COC(=O)N/N=C/c1coc2ccccc2c1=O` as the molecule, how does the pIC50 (Prostaglandin E synthase) read?
**A.** Its pIC50 is 5.43.

**Q.** And the pIC50 [2]?
**A.** Its pIC50 is 5.13.

**Q.** What about the pIC50 [3] of the same molecule?
**A.** Its pIC50 is 5.56.

**Q.** With `CN/N=C/c1coc2ccccc2c1=O` as the molecule, how does the pIC50 [2] read?
**A.** Its pIC50 is 5.39.

**Q.** And the pIC50 [3]?
**A.** Its pIC50 is 5.35.

**Q.** Which results are given for `CN/N=C/c1coc2cc(OC)ccc2c1=O`?
**A.** pIC50 [2]: 5.44; pIC50 [3]: 5.37
